ChEMBL document CHEMBL4316612, “Synthesis of novel dihydrotriazine derivatives bearing 1,3-diaryl pyrazole moieties as potential antibacterial agents” (Bioorg Med Chem Lett, 2019)
In brackets after ≈: the same amount, converted by molar mass.

Key:
Format in all cases: functional
Staphylococcus aureus [1] = test: Antibacterial activity against quinolone-resistant Staphylococcus aureus CCARM 3505 after 24 hrs by microtiter ELISA; conditions: CCARM 3505, 24 h
Method in brief: (§1)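 Broth microdilution MIC. Bacteria grown to mid-log phase in Mueller-Hinton broth, diluted 1000-fold, and inoculated at 10^5 CFU/mL. Compounds in DMSO (final ≤0.05%) were given as two-fold serial dilutions, final 64-0.25 µg/mL. Plates were incubated 24 h at 37 °C and growth read at 650 nm. MIC is the lowest concentration giving complete growth inhibition. Three independent experiments; oxacillin and norfloxacin served as positive controls.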

Escherichia coli = test: Antibacterial activity against Escherichia coli KCTC 1924 after 24 hrs by microtiter ELISA; conditions: KCTC 1924, 24 h
Method in brief: (§2)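 Two-fold serial broth dilution in Mueller-Hinton broth, final 64-0.25 µg/mL; compounds in DMSO (final ≤0.05%). Mid-log cultures diluted 1000-fold, inoculum 10^5 CFU/mL; oxacillin and norfloxacin as positive controls. After 24 h at 37 °C, growth read at 650 nm on a microtiter ELISA reader; MIC = lowest level giving complete growth inhibition. Run three times.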

Staphylococcus aureus [2] = test: Antibacterial activity against methicillin-resistant Staphylococcus aureus CCARM 3167 after 24 hrs by microtiter ELISA; conditions: CCARM 3167, 24 h; method in brief: as §1
Candida albicans = test: Antifungal activity against Candida albicans 7535 after 24 hrs by microtiter ELISA; conditions: Candida albicans, 7535, 24 h; method in brief: as §2
Staphylococcus aureus [3] = test: Antibacterial activity against quinolone-resistant Staphylococcus aureus CCARM 3519 after 24 hrs by microtiter ELISA; conditions: CCARM 3519, 24 h; method in brief: as §1
Staphylococcus aureus [4] = test: Antibacterial activity against Staphylococcus aureus RN4220 after 24 hrs by microtiter ELISA; conditions: RN4220, 24 h; method in brief: as §1
Staphylococcus aureus [5] = test: Antibacterial activity against methicillin-resistant Staphylococcus aureus CCARM 3506 after 24 hrs by microtiter ELISA; conditions: CCARM 3506, 24 h; method in brief: as §1
Streptococcus mutans = test: Antibacterial activity against Streptococcus mutans 3289 after 24 hrs by microtiter ELISA; conditions: Streptococcus mutans, 3289, 24 h; method in brief: as §2

Structure (SMILES) | MIC (Staphylococcus aureus [1]) | MIC (Escherichia coli) | MIC (Staphylococcus aureus [2]) | MIC (Candida albicans) | MIC (Staphylococcus aureus [3]) | MIC (Staphylococcus aureus [4]) | MIC (Staphylococcus aureus [5]) | MIC (Streptococcus mutans)
NC1=NC(c2cn(-c3ccc([N+](=O)[O-])cc3[N+](=O)[O-])nc2-c2ccc(Br)cc2)N=C(N2CCOCC2)N1 (stereo unspecified) | 8 µg/mL (≈ 14 µM) | 8 µg/mL (≈ 14 µM) | 8 µg/mL (≈ 14 µM) | 8 µg/mL (≈ 14 µM) | 8 µg/mL (≈ 14 µM) | 8 µg/mL (≈ 14 µM) | 4 µg/mL (≈ 7.01 µM) | 16 µg/mL (≈ 28.1 µM)
NC1=NC(c2cn(-c3ccccc3)nc2-c2ccc(Cl)cc2)N=C(N2CCOCC2)N1 (stereo unspecified) | 16 µg/mL (≈ 36.7 µM) | 16 µg/mL (≈ 36.7 µM) | 16 µg/mL (≈ 36.7 µM) | 16 µg/mL (≈ 36.7 µM) | 16 µg/mL (≈ 36.7 µM) | 16 µg/mL (≈ 36.7 µM) | 16 µg/mL (≈ 36.7 µM) | 32 µg/mL (≈ 73.4 µM)
NC1=NC(c2cn(-c3ccc([N+](=O)[O-])cc3[N+](=O)[O-])nc2-c2ccccc2Cl)N=C(N2CCOCC2)N1 (stereo unspecified) | 32 µg/mL (≈ 60.8 µM) | 64 µg/mL (≈ 122 µM) | 32 µg/mL (≈ 60.8 µM) | 64 µg/mL (≈ 122 µM) | 64 µg/mL (≈ 122 µM) | 32 µg/mL (≈ 60.8 µM) | 32 µg/mL (≈ 60.8 µM) | 64 µg/mL (≈ 122 µM)
OC(Cn1cncn1)(Cn1cncn1)c1ccc(F)cc1F [FLUCONAZOLE] | – | – | – | 1 µg/mL (≈ 3.27 µM) | – | – | – | –
CN(C)C1=NC(c2cn(-c3ccccc3)nc2-c2cccc(Cl)c2)N=C(N)N1 (stereo unspecified) | 32 µg/mL (≈ 81.2 µM) | 8 µg/mL (≈ 20.3 µM) | 16 µg/mL (≈ 40.6 µM) | 8 µg/mL (≈ 20.3 µM) | 32 µg/mL (≈ 81.2 µM) | 4 µg/mL (≈ 10.2 µM) | 16 µg/mL (≈ 40.6 µM) | 16 µg/mL (≈ 40.6 µM)
CN(C)C1=NC(c2cn(-c3ccc([N+](=O)[O-])cc3[N+](=O)[O-])nc2-c2ccccc2Br)N=C(N)N1 (stereo unspecified) | 32 µg/mL (≈ 60.6 µM) | 32 µg/mL (≈ 60.6 µM) | 32 µg/mL (≈ 60.6 µM) | 64 µg/mL (≈ 121 µM) | 64 µg/mL (≈ 121 µM) | 32 µg/mL (≈ 60.6 µM) | 32 µg/mL (≈ 60.6 µM) | 32 µg/mL (≈ 60.6 µM)
CN(C)C1=NC(c2cn(-c3ccc([N+](=O)[O-])cc3[N+](=O)[O-])nc2-c2cccc(Cl)c2)N=C(N)N1 (stereo unspecified) | 4 µg/mL (≈ 8.27 µM) | 8 µg/mL (≈ 16.5 µM) | 4 µg/mL (≈ 8.27 µM) | 8 µg/mL (≈ 16.5 µM) | 16 µg/mL (≈ 33.1 µM) | 4 µg/mL (≈ 8.27 µM) | 4 µg/mL (≈ 8.27 µM) | 8 µg/mL (≈ 16.5 µM)
Cc1onc(-c2ccccc2)c1C(=O)N[C@@H]1C(=O)N2[C@@H]1SC(C)(C)[C@@H]2C(=O)O [OXACILLIN] | 1 µg/mL (≈ 2.49 µM) | – | > 64 µg/mL | – | 1 µg/mL (≈ 2.49 µM) | – | > 64 µg/mL | –
CN(C)C1=NC(c2cn(-c3ccccc3)nc2-c2ccc(Cl)cc2)N=C(N)N1 (stereo unspecified) | 16 µg/mL (≈ 40.6 µM) | 8 µg/mL (≈ 20.3 µM) | 16 µg/mL (≈ 40.6 µM) | 8 µg/mL (≈ 20.3 µM) | 16 µg/mL (≈ 40.6 µM) | 8 µg/mL (≈ 20.3 µM) | 8 µg/mL (≈ 20.3 µM) | 32 µg/mL (≈ 81.2 µM)
NC1=NC(c2cn(-c3ccc([N+](=O)[O-])cc3[N+](=O)[O-])nc2-c2ccccc2[N+](=O)[O-])N=C(N2CCOCC2)N1 (stereo unspecified) | > 64 µg/mL | > 64 µg/mL | > 64 µg/mL | > 64 µg/mL | > 64 µg/mL | > 64 µg/mL | > 64 µg/mL | > 64 µg/mL
CN(C)C1=NC(c2cn(-c3ccc([N+](=O)[O-])cc3[N+](=O)[O-])nc2-c2ccccc2Cl)N=C(N)N1 (stereo unspecified) | 32 µg/mL (≈ 66.1 µM) | 32 µg/mL (≈ 66.1 µM) | 32 µg/mL (≈ 66.1 µM) | 64 µg/mL (≈ 132 µM) | 64 µg/mL (≈ 132 µM) | 32 µg/mL (≈ 66.1 µM) | 64 µg/mL (≈ 132 µM) | 64 µg/mL (≈ 132 µM)
CN(C)C1=NC(c2cn(-c3ccccc3)nc2-c2ccc(Br)cc2)N=C(N)N1 (stereo unspecified) | 16 µg/mL (≈ 36.5 µM) | 8 µg/mL (≈ 18.3 µM) | 4 µg/mL (≈ 9.13 µM) | 8 µg/mL (≈ 18.3 µM) | 16 µg/mL (≈ 36.5 µM) | 8 µg/mL (≈ 18.3 µM) | 4 µg/mL (≈ 9.13 µM) | 16 µg/mL (≈ 36.5 µM)
CN(C)C1=NC(c2cn(-c3ccc([N+](=O)[O-])cc3[N+](=O)[O-])nc2-c2ccccc2)N=C(N)N1 (stereo unspecified) | 32 µg/mL (≈ 71.2 µM) | 32 µg/mL (≈ 71.2 µM) | 32 µg/mL (≈ 71.2 µM) | 32 µg/mL (≈ 71.2 µM) | 64 µg/mL (≈ 142 µM) | 32 µg/mL (≈ 71.2 µM) | 64 µg/mL (≈ 142 µM) | 64 µg/mL (≈ 142 µM)
NC1=NC(c2cn(-c3ccccc3)nc2-c2cccc(Cl)c2)N=C(N2CCOCC2)N1 (stereo unspecified) | 16 µg/mL (≈ 36.7 µM) | 16 µg/mL (≈ 36.7 µM) | 16 µg/mL (≈ 36.7 µM) | 16 µg/mL (≈ 36.7 µM) | 16 µg/mL (≈ 36.7 µM) | 16 µg/mL (≈ 36.7 µM) | 16 µg/mL (≈ 36.7 µM) | 32 µg/mL (≈ 73.4 µM)
